According to ChEMBL document CHEMBL1157353, “Synthesis and biological evaluation of (-)- and (+)-debromoflustramine B and its analogues as selective butyrylcholinesterase inhibitors” (J Med Chem, 2008):
Activity calls are given as the source filed them. The calls are words filed in the database; no cut-off is given here.

The compounds below were run against T1, Cholinesterase (Homo sapiens, UniProt P06276) (assay: Inhibition of human plasma BChE after 20 mins by Ellman's method).
T1 sequence (P06276 whole entry): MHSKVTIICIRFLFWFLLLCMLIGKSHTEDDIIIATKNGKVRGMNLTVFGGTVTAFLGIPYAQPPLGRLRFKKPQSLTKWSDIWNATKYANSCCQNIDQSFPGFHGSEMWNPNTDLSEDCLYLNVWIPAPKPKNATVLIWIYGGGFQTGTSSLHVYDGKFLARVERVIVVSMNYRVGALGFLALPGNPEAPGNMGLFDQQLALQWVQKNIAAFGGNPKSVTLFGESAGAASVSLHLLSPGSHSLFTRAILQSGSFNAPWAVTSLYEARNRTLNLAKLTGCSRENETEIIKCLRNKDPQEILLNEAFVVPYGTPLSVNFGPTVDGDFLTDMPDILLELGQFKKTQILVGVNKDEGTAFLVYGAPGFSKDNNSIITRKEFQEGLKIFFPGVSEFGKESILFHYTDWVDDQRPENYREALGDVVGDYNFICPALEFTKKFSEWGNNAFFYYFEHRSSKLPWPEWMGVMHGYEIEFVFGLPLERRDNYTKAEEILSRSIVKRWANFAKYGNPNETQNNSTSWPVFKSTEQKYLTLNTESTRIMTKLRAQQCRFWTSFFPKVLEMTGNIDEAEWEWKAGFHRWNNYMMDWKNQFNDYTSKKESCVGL
Assay type: cell-free
Summary of the method: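 Human plasma BChE, Ellman method, in 0.1 M phosphate buffer pH 8.0 with 340 µM butyrylthiocholine iodide. Compounds were preincubated with enzyme for 20 min at 37 °C before substrate was added, and an enzyme-free blank corrected for nonenzymatic hydrolysis. Compounds were screened at 1 mM; those giving >30% inhibition were run at nine concentrations (10-3–10-7 M), three times in triplicate. IC50 came from probit-transformed % activity versus log concentration.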
With `COc1ccc2c(c1)C1(CC=C(C)C)CCN(C)C1N2CC=C(C)C` (configuration not stated) the IC50 was 4.59 µM.
In the case of `COc1ccc2c(c1)C1(CC=C(C)C)CCN(Cc3ccccc3)C1N2CC=C(C)C` (configuration not stated), the IC50 is reported as 50 µM.
Compound `CN1CCC2(Cc3ccccc3)c3ccccc3N(Cc3ccccc3)C12` (configuration not stated) has an IC50 of 22.1 µM.
`CC(C)=CCN1c2ccccc2C2(CC=C(C)C)CCN(C)C12` (racemic) [(+/-)-DEBROMOFLUSTRAMINE B] gave an IC50 of 2.59 µM.
`CC(C)=CCN1c2ccccc2[C@@]2(CC=C(C)C)CCN(C)[C@@H]12` [(+)-DEBROMOFLUSTRAMINE B] gave an IC50 of 10300 µM.
`COc1ccc2c(c1)C1(Cc3ccccc3)CCN(C)C1N2Cc1ccccc1` (configuration not stated) gave an IC50 of 5.89 µM.
In the case of `COc1ccc2c(c1)C1(CC=C(C)C)CCN(C)C1N2Cc1ccccc1` (configuration not stated), the IC50 is reported as 7.54 µM.
`CC(C)=CCN1c2ccccc2[C@]2(CC=C(C)C)CCN(C)[C@H]12` [(-)-DEBROMOFLUSTRAMINE B] was tested, and the IC50 was 1.37 µM.
Work on `CC(C)=CCN1CCC2(CC=C(C)C)c3ccccc3N(CC=C(C)C)C12` (configuration not stated) yielded an IC50 of 1.72 µM.
In the case of `CC(C)=CCC12CCN(C)C1N(Cc1ccccc1)c1ccccc12` (configuration not stated), the IC50 is reported as 10 µM.
`CC(C)=CCN1c2ccccc2C2(CC=C(C)C)CCNC12` (configuration not stated) [DEMETHYLDEBROMOFLUSTRAMINE B] showed an IC50 of 0.26 µM.

Each compound was assayed against T1, Cholinesterase (assay: Inhibition of human plasma BChE at <10000 uM after 20 mins by Ellman's method).
Assay type: cell-free
With `CN1CCC2(Cc3ccncc3)c3ccccc3N(Cc3ccncc3)C12` (configuration not stated) the Activity was “inactive”.
For `COc1ccc2c(c1)C1(Cc3ccccc3)CCN(Cc3ccccc3)C1N2Cc1ccccc1` (configuration not stated), the Activity was “inactive”.
In the case of `CCCN1c2ccccc2C2(CCC)CCN(C)C12` (configuration not stated), the Activity is reported as “inactive”.
`CC(C)CCN1c2ccccc2C2(CCC(C)C)CCN(C)C12` (configuration not stated) was tested, and the Activity was “inactive”.
With `CN1CCC2(Cc3ccncc3)c3ccccc3N(Cc3ccccc3)C12` (configuration not stated) the Activity was “inactive”.
In the case of `CC(C)=CCN1c2ccccc2C2(CC=C(C)C)CCN(Cc3ccccc3)C12` (configuration not stated), the Activity is reported as “inactive”.
For `CC(C)=CCC12CCN(C)C1N(C)c1ccccc12` (configuration not stated), the Activity was “inactive”.
`CN1CCC2(C)c3ccccc3N(C)C12` (configuration not stated) was tested, and the Activity was “inactive”.
In the case of `CC(C)=CCN1c2ccccc2[C@]2(CC=C(C)C)CCN(C)[C@H]12` [(-)-DEBROMOFLUSTRAMINE B], the Activity is reported as “inactive”.
For `COc1ccc2c(c1)C1(CC=C(C)C)CCN(Cc3ccccc3)C1N2Cc1ccccc1` (configuration not stated), the Activity was “inactive”.
`CCN1c2ccccc2C2(CC)CCN(C)C12` (configuration not stated) was tested, and the Activity was “inactive”.
